Screening data (PubChem)
ABCB6 inh 2: human ABCB6 transporter inhibition; Q9NP58; K562-ABCB6 porphyrin accumulation, flow cytometry, 1 h; active compounds read low; fluorescence ratio to DMSO, % at 10 µM; actives 0.19% (n = 360,000); AID 602162;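 active = fluorescence ratio to DMSO below 75%, the collection mean minus 3 SD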;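 also: signal is porphyrin accumulated inside mitochondria; 100% equals median channel fluorescence of DMSO control wells; lower ratio means ABCB6 inhibition with less porphyrin fluorescence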
VLA-4 inh: inhibition in a human VLA-4 binding assay; P13612; VLA-4 expressing cells, ligand binding flow cytometry; inhibition, % (about 7 µM as worked out from the volumes in the protocol); actives 0.2% (n = 330,000); AID 2557; in the data active = inhibition above about 50%
Target sequence (P13612 whole entry, looked up): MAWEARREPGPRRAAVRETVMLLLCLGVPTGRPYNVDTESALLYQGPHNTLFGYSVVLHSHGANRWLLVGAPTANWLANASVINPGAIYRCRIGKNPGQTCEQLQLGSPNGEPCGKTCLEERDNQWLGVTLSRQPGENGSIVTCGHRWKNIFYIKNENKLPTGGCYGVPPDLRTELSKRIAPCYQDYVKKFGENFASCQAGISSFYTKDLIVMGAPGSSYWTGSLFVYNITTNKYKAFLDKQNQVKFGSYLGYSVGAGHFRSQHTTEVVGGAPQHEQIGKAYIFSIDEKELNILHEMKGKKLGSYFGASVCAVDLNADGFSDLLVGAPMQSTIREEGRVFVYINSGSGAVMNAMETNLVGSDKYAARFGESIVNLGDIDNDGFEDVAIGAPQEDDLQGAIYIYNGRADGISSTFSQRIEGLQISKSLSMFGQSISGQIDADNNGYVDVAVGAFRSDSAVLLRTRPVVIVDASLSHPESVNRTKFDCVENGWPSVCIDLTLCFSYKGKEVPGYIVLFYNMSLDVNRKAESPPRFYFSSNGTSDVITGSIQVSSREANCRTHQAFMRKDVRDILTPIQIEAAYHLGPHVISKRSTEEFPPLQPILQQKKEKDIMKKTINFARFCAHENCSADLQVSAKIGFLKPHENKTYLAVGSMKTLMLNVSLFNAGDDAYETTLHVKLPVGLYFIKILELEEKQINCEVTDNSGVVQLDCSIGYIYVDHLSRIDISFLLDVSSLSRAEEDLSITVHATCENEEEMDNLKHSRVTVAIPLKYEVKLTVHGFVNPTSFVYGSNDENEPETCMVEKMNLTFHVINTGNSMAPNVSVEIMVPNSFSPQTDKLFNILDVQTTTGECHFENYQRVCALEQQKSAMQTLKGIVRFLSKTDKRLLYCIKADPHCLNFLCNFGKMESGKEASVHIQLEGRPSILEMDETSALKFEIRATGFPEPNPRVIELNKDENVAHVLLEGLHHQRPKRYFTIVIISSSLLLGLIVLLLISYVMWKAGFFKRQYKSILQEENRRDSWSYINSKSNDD
DAGLB inh: blocks human DAGLB lipase activity; HEK293T DAGLB membrane lysate, EnzChek fluorogenic substrate; inhibition, % at 5.17 µM; Q8NCG7; actives 0.059% (n = 340,000); AID 504411; in the data active = inhibition above about 34%;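 also: 0% = enzyme with vehicle and 100% = wells lacking enzyme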
Granule exo inh: blocks lytic granule exocytosis; actives 0.66% (n = 360,000); AID 651702; inhibition, % at 10 µM; TALL-104 LAMP-1 surface exposure, flow cytometry; cells stimulated with thapsigargin and PMA;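 active = inhibition above about 55%, limit read from the data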
MT1-MMP act inh: MT1-MMP (human) activation inhibition | P50281 | HT1080 RFP-PRO-GFP cells, GFP/RFP ratio fluorescence, overnight; percent of plate control window, DMSO zero | GFP/RFP ratio change, % at 20 µM | actives 0.061% (n = 360,000);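 active = GFP/RFP ratio change of at least 30% with cell ATP level not reduced by more than half and red fluorescence within 50% of control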
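Material: RFP-PRO-GFP reporter HT1080 cells. Dosing: single-point 20 µM compound, 1% DMSO. Controls: DMSO and RFP-L50D-GFP cell wells. Timing: cells overnight before dosing, compound overnight, 37 °C, 5% CO2. Measure: GFP/RFP fluorescence ratio.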
FGF22 binding: FGF22 (human) thermal shift binding; recombinant FGF22 thermal shift, SYPRO orange fluorescence; percent of sucrose octasulfate shift, DMSO zero; actives 1.5% (n = 340,000); activity (Tm shift, normalised), % at 9.99 µM; AID 651658; Q9HCT0;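 active = mean Tm shift, scaled 0 neutral to 100 positive control, at about 1.3% or above, every replicate too, limit read from the data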
Exocytosis CP01: blocks lytic granule exocytosis | actives 11% (n = 1,500) | TALL-104 cells, LAMP-1 externalization, flow cytometry; stimulated with PMA plus thapsigargin | shares compounds with Granule exo inh | inhibition, % at 10 µM; in the data active = inhibition above about 60%;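 also: 0% = stimulated vehicle wells and 100% = unstimulated wells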
Starred values were filed as active, the others as inactive; . = no result given. Hits are enriched below; roughly 2% of the tested compounds scored in any of these assays.

SMILES	ABCB6 inh 2	VLA-4 inh	DAGLB inh	Granule exo inh	MT1-MMP act inh	FGF22 binding	Exocytosis CP01
Cn1c(N)c(S(=O)(=O)NCc2ccccc2)c(=O)n(C)c1=O	97	-8	-3	-1	-1	0	.
CCc1ccc(/C=C2/Sc3ccccc3N(CC(=O)NCCCN3CCOCC3)C2=O)cc1	99	8	1	66*	5	0	63*
O=C(Nc1ccccc1)Nc1ccc(S(=O)(=O)N2CCCCC2)cc1	92	16	1	-3	5	.	.
Cc1ccccc1Nc1nc(N)nc(COC(=O)c2ccc(S(=O)(=O)N(C)C)cc2)n1	98	-1	-23	63*	8	.	-13
Cc1ccc(S(=O)(=O)NCC(=O)NCC(=O)NCCc2ccccc2F)cc1C	96	6	-8	13	-2	0	.
CCNC(=O)C[C@H]1CC[C@@H]2[C@H](COc3ccc(NC(=O)Nc4cccc(F)c4)cc3C(=O)N2C)O1	.	.	.	.	.	-1	.
Cc1cc(Br)cn2c(Cc3cccc(F)c3)c(-c3ccco3)nc12	.	.	.	.	.	0	.
Cc1oc(-c2ccccc2)cc1C(=O)NC1CCN(Cc2ccccc2)CC1	96	0	.	67*	1	0	-7
COc1ccccc1Cc1c(-c2ccco2)nc2ccc(Cl)cn12	98	.	.	82*	-7	0	4
COc1ccc(-c2nc(CN3CCN(c4cc(C)nc(C)c4)CC3)c(C)o2)c2ccccc12	101	12	3	58*	1	0	36
O=C1CC2(CCCC2)Oc2ccccc21	96	.	-2	14	7	0	.
O=C(CCN1CCN(c2ccccc2)CC1)c1ccc(Cl)cc1	100	-2	3	79*	-3	0	50
O=C(O)c1ccc(-c2noc(-c3ccccc3F)n2)cc1	98	.	1	97*	-1	0	-12
Cc1cc2nc(-c3ccco3)c(Cc3ccccc3C(F)(F)F)n2c(C)c1Br	119	.	.	85*	-3	0	-12
COc1ccc(OC)c(N(CC(=O)NCCSCc2ccco2)S(=O)(=O)c2ccccc2)c1	98	6	0	85*	-5	0	-13
c1ccc(-c2nc(NC3CCCC3)c3ccccc3n2)cc1	100	8	-9	57*	-2	0	-5
COc1cccc(-c2nc(NCc3ccccc3)c3ccccc3n2)c1O	98	-12	-2	64*	3	0	14
Cc1noc(C)c1S(=O)(=O)N(C)C[C@@H]1OCCCC[C@@H](C)Oc2ccc(NC(=O)NC(C)C)cc2C(=O)N([C@H](C)CO)C[C@H]1C	.	.	.	.	.	0	.
C[C@@H]1CN([C@@H](C)CO)C(=O)Cc2cc(NS(=O)(=O)c3ccc(Cl)cc3)ccc2O[C@@H]1CN(C)S(=O)(=O)c1cn(C)cn1	.	.	.	.	.	0	.
C[C@@H]1CN([C@H](C)CO)C(=O)c2cc(NC(=O)Cc3ccccc3)ccc2O[C@@H](C)CCCCO[C@H]1CN(C)C(=O)c1ccccc1	.	.	.	.	.	0	.
Cc1nn(CC(=O)NCCCN2CCC(Cc3ccccc3)CC2)c(=O)c2cc(-c3ccccc3)nn12	101	31	2	87*	-3	0	3
COc1cc(NC(=O)c2cc(OC)c(OC)c(OC)c2)c2ncccc2c1	101	.	-3	94*	2	0	25
Cc1cc(C(=O)Nc2cccc3c2O[C@@H](CN(C)C(=O)NC(C)C)[C@@H](C)CN([C@H](C)CO)C3=O)n(C)n1	.	.	.	.	.	0	.
CCn1cc(CN2CCc3c([nH]c4ccccc34)C2c2cccc(OC)c2OC)c(C)n1 (stereo not given)	96	2	-1	59*	-2	44*	-5
O=C(Nc1ccc([N+](=O)[O-])cc1)N1CCc2ccccc2C1	94	-3	-2	85*	11	0	-12
